High-throughput results (PubChem)
A selection: hits, their analogues and other compounds. The true share with any hit is near 4%.
TAAR1 ag = human TAAR1 agonists, primary screen, Fluo-8 calcium fluorescence, CHO RD-HGA16 cells. Trace amine-associated receptor 1 (Homo sapiens), Q96RJ0. vehicle wells 0%, saturating PEA agonist 100%. activation, % at 3 µM. actives 0.99% (n = 360,000). AID 624467, 2012;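 active = activation above the mean activation of all test compounds in the run plus 3 SD, cut at about 38% in these data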
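Assay system – CHO-derived RD-HGA16 cells with stable Gα16 and human TAAR1 · Compound dosing – one-point dosing at 3 µM (nominal) · Incubation – 17-24 h seeding, 75 min 37 °C dye, 30 min RT · Measured by – kinetic Fluo-8 calcium fluorescence · Control set – DMSO vehicle as 0%, PEA at EC100 as 100% · Repeats – single well for each compound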
CHO parental Ca = ATP-evoked calcium signal inhibitors, parental CHO, primary screen, counter-screen for OX1R antagonist project, cell-based, fluorescence, Fluo-8 calcium dye. parental CHO-K1, ATP-induced calcium, Fluo-8 fluorescence. inhibition, % at 5.6 µM. actives 0.63% (n = 330,000);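 active = inhibition above that plate's mean sample inhibition plus 3 SD, cut at about 26% in these data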;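 also: 0% = ATP-challenged DMSO wells and 100% = DMSO wells without ATP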
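Material – parental CHO cells · Reagent – ATP stimulus · Compound – single nominal dose of 5.6 µM per compound · Detection – Fluo-8 fluorescence · Read-out basis – percent inhibition of calcium signal · Controls – ATP-challenged DMSO wells low, unchallenged DMSO wells high · Repeats – no replicates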
OX1R antag-1 = OX1R (HCRTR1) antagonists, primary screen, fluorescence, CHO/OX1R cells, Fluo-8 calcium, orexin A; Orexin/Hypocretin receptor type 1 (Homo sapiens), O43613; Fluo-8 calcium fluorescence; inhibition, % at 5 µM; actives 0.43% (n = 330,000); AID 434989, 2010;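 active = inhibition above its plate's threshold, mean inhibition of all tested compounds on the plate plus 3 SD, cut at about 37% in these data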;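 also: 0% = orexin A challenge wells and 100% = SB-334867-A antagonist wells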
Target sequence (O43613 whole entry, looked up): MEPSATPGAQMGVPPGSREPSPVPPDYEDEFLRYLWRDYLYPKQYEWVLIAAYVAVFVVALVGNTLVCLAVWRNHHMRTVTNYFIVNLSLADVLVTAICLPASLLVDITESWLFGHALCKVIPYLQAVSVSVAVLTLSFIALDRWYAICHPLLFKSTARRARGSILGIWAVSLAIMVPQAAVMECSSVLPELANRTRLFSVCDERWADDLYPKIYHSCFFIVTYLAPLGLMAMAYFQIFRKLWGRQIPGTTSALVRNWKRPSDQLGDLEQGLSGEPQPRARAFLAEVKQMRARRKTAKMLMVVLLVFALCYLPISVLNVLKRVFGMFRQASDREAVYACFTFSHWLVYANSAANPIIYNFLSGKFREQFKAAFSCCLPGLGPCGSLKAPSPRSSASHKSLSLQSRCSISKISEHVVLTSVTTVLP
OX1R antag-2 = antagonists of human orexin 1 receptor (OX1R). Orexin/Hypocretin receptor type 1 (Homo sapiens), O43613. OX1R-expressing cells, FRET antagonist read-out. inhibition, % at 6.6 µM. actives 1.8% (n = 330,000). AID 485270, 2010; in the data active = inhibition mostly above about 38%, no sharp cut-off; inactive = mostly below about 40%;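 also: 0% = agonist challenge alone and 100% = reference antagonist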
TAAR1 antagonist = human TAAR1 antagonists, primary screen, Fluo-8 calcium fluorescence, CHO RD-HGA16 cells; Trace amine-associated receptor 1 (Homo sapiens), Q96RJ0; antagonist; inhibition, % at 3 µM; actives 1.5% (n = 360,000); AID 624466, 2012;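 active = inhibition above a per-plate cutoff, the mean inhibition of test compounds on that plate plus 3 SD, cut at about 49% in these data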;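 also: 0% = DMSO plus EC80 beta-PEA response and 100% = DMSO alone without agonist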
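System: CHO RD-HGA16 cells bearing hTAAR1. Reagent: EC80 β-phenethylamine stimulus. Schedule: seeding 17-24 h prior, 75-min 37 °C, 30-min RT dye loading. Signal: Fluo-8 intracellular calcium dye fluorescence, real-time kinetic reads. Read-out: % inhibition from peak post-agonist over basal fluorescence ratio. Benchmarks: vehicle wells and EC80 agonist wells. Replicates: n of 1.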
OX1R HTRF conf = OX1R (HCRTR1) antagonists, confirmation, cell-based, HTRF | shares compounds with OX1R antag-2 | inhibition, % at 6.6 µM | actives 49% (n = 1,800) | OX1R-expressing cells, HTRF antagonist assay; in the data active = inhibition above about 55%;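 also: CHO cells expressing OX1R stimulated with orexin A at about EC80; 0% = agonist challenge alone and 100% = reference antagonist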
CHO-K1 HTRF = signal inhibition in parental CHO-K1 cells, counter-screen for OX1R antagonist project, cell-based, HTRF. actives 48% (n = 1,800). AID 493232, 2011. shares compounds with OX1R antag-2. HTRF counterscreen. inhibition, % at 6.6 µM; in the data active = inhibition above about 17%;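 also: 0% = agonist challenge with vehicle and 100% = vehicle alone without agonist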
Active calls of the source: *; . = no result given.

SMILES	TAAR1 ag	CHO parental Ca	OX1R antag-1	OX1R antag-2	TAAR1 antagonist	OX1R HTRF conf	CHO-K1 HTRF
CN(c1ccc(O)cc1)c1nc(O)c(C2=c3ccccc3=NC2=O)s1	-2	-17	10	79*	-26	45	13
CCn1nc(C(=O)Nc2ccccc2C)c(Cl)c1Cl	2	-7	-19	19	-1	.	.
CCOc1ccc(CC(=O)Nc2sc(Cc3ccccc3)cc2C(N)=O)cc1OCC	2	-17	14	79*	-38	88*	2
CC(=O)OCC(=O)NCC1CCN(C(=O)C(=O)c2cc3ccccc3o2)CC1	0	.	.	.	-17	.	.
CNc1ccc(C(=O)c2ccccc2C(=O)O)cc1[N+](=O)[O-]	-1	1	-21	80*	3	25	36*
O=C(CN1C(=O)S/C(=C/c2ccc(N3CCOCC3)cc2)C1=O)N1CCOCC1	3	-3	6	85*	-4	41	47*
